Laboratory results published in ChEMBL document CHEMBL2203053, “DNA binding acridine-thiazolidinone agents affecting intracellular glutathione” (Bioorg Med Chem, 2012).
The source made the active and inactive calls. The calls are words filed in the database; no cut-off is given here.

Experiments:
Nucleic Acid [1] = experiment: Binding affinity to calf thymus DNA assessed as hypochromicity at 25 uM by UV-visible spectrophotometry; assay type: nucleic-acid assay; settings: Bos taurus
How it was run: (§1)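 Absorption spectra were taken in 0.01 M Tris buffer, pH 7.4. Compounds were diluted from DMSO stock to a final 25 µM. Sonicated calf thymus DNA in TE buffer was added at 0–30 µM bp, with concentration set by A260. Shift of λmax (free vs bound) and % hypochromicity were recorded.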

HL-60 [2] = experiment: Cytotoxicity against BSO pretreated human HL60 cells assessed as cell viability at 1.5 uM treated 6 hrs after BSO addition measured after 48 hrs by trypan blue exclusion assay; assay type: functional, cell-based
How it was run: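 HL-60 cells were pretreated 6 h with L-buthionine-sulfoximine (10 µM), then exposed to 1.5, 3.0 or 1.0 µM compound for 48 h. Viable cells were counted by trypan blue staining and expressed as percentage of all cells.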

A2780 [3] = experiment: Cytotoxicity against human A2780 cells after 48 hrs by MTT assay; assay type: functional, cell-based; settings: A2780, 48 h
How it was run: (§2)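 HL-60, L1210 and A2780 cells were grown in RPMI 1640 with 10% FBS, penicillin and streptomycin at 37 °C, 5% CO₂; HL-60 and A2780 medium also had 2 mM glutamine. Cells were exposed to 0–30 µM for 48 or 72 h. Viability was read by MTT microculture tetrazolium assay and IC50 was determined.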

Nucleic Acid [4] = experiment: Binding affinity to calf thymus DNA assessed as binding constant by spectrofluorimetry based McGhee von Hippel method; assay type: nucleic-acid assay; settings: Bos taurus
How it was run: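 Fluorescence titration used compound at 26.7 µM in 0.01 M Tris buffer (pH 7.4, 24 °C). ctDNA was added stepwise from 0 to 32 µM bp at 2 µM intervals until spectra stopped changing. Excitation was 384 nm and emission was read at 410–470 nm. Binding constant K was derived by the McGhee–von Hippel method from Scatchard plot data.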

HL-60 [5] = experiment: Cytotoxicity against human HL60 cells after 48 hrs using trypan blue exclusion staining by DCC method; assay type: functional, cell-based; settings: HL-60, 48 h
How it was run: (§3)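 For trypan blue dye-exclusion direct cell counting, HL-60 cells were seeded at 1 × 10⁵ cells/mL. Compound at 0–10 µM, or 1% DMSO control, was added after 24 h. Viable counts were taken after 24, 48 and 72 h. IC50 (50% inhibition of viability) came from growth curves, as mean ± S.D., n = 3.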

HL-60 [6] = experiment: Drug uptake in human HL60 cells at 5 uM after 4 hrs by Hoechst staining based fluorescence microscopy; assay type: ADME, cell-based; settings: hl-60, 4 h
How it was run: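 HL-60 cells were exposed to 5 µM for 4 h at 37 °C, 5% CO₂, then washed in PBS. Intrinsic blue fluorescence was viewed by optical and fluorescence microscopy. Untreated control cells were stained with Hoechst 33342 (10 µM, 10 min).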

HL-60 [7] = experiment: Cytotoxicity against human HL60 cells after 72 hrs using trypan blue exclusion staining by DCC method; assay type: functional, cell-based; settings: HL-60, 72 h; how it was run: as §3
HL-60 [8] = experiment: Induction of necrosis in human HL60 cells assessed as cell shrinking at 5 uM after 24 hrs by propidium iodide staining based fluorescence microscopy; assay type: functional
HL-60 [9] = experiment: Cytotoxicity against human HL60 cells after 72 hrs by MTT assay; assay type: functional, cell-based; settings: HL-60, 72 h; how it was run: as §2
Nucleic Acid [10] = experiment: Ratio of proflavine K to compound K for calf thymus DNA by spectrofluorimetry based McGhee von Hippel method; assay type: nucleic-acid assay; settings: Bos taurus
HL-60 [11] = experiment: Cytotoxicity against human HL60 cells after 48 hrs by MTT assay; assay type: functional, cell-based; settings: HL-60, 48 h; how it was run: as §2
HL-60 [12] = experiment: Decrease in intracellular glutathione level in human HL60 cells at 2 uM after 24 hrs by spectrophotometric analysis; assay type: functional, cell-based
HL-60 [13] = experiment: Decrease in intracellular glutathione level in human HL60 cells at 2 uM after 2 hrs by spectrophotometric analysis; assay type: functional, cell-based
A2780 [14] = experiment: Cytotoxicity against human A2780 cells after 72 hrs by MTT assay; assay type: functional, cell-based; settings: A2780, 72 h; how it was run: as §2
L1210 [15] = experiment: Cytotoxicity against mouse L1210 cells after 48 hrs by MTT assay; assay type: functional, cell-based; settings: L1210, 48 h; how it was run: as §2
Nucleic Acid [16] = experiment: Ratio of acridine orange K to compound K for calf thymus DNA by spectrofluorimetry based McGhee von Hippel method; assay type: nucleic-acid assay; settings: Bos taurus
A2780 [17] = experiment: Drug uptake in human A2780 cells at 5 uM after 4 hrs by Hoechst staining based fluorescence microscopy; assay type: ADME, cell-based; settings: a2780, 4 h
Nucleic Acid [18] = experiment: Ratio of daunomycin K to compound K for calf thymus DNA by spectrofluorimetry based McGhee von Hippel method; assay type: nucleic-acid assay; settings: Bos taurus
L1210 [19] = experiment: Cytotoxicity against mouse L1210 cells after 72 hrs by MTT assay; assay type: functional, cell-based; settings: L1210, 72 h; how it was run: as §2
Nucleic Acid [20] = experiment: Binding affinity to calf thymus DNA assessed as bathochromic shift at 25 uM by UV-visible spectrophotometry; assay type: nucleic-acid assay; settings: Bos taurus; how it was run: as §1
Nucleic Acid [21] = experiment: Binding affinity to calf thymus DNA assessed as melting temperature at 5 uM at pH 7.1 by thermal denaturation assay; assay type: nucleic-acid assay; settings: Bos taurus

- Activity (Nucleic Acid [1]): 26.3%
- K (Nucleic Acid [4]): 2.21 ×10⁶ /M
- Drug uptake (HL-60 [6]): Active
- Ratio (Nucleic Acid [10]): 10
- Ratio (Nucleic Acid [16]): 10
- Drug uptake (A2780 [17]): Active
- Ratio (Nucleic Acid [18]): 10
- Activity (Nucleic Acid [20]): Active
- Tm (Nucleic Acid [21]): 75 °C
Compound: CCC(C)N1C(=O)/C(=C/C(=O)OC)S/C1=N\c1c2ccccc2nc2ccccc12 (stereo unspecified)
- Activity (HL-60 [2]): Active
- IC50 (A2780 [3]): 20.8 µM
- IC50 (HL-60 [5]): 2 µM
- IC50 (HL-60 [7]): 1.7 µM
- Activity (HL-60 [8]): Active
- IC50 (HL-60 [9]): 2.1 µM
- IC50 (HL-60 [11]): 3.4 µM
- Activity (HL-60 [12]): Active
- Activity (HL-60 [13]): Active
- IC50 (A2780 [14]): 12.6 µM
- IC50 (L1210 [15]): 3.3 µM
- IC50 (L1210 [19]): 7.5 µM
